The campaign covered roughly 1,300 compounds. About 40 (3%) were called active. A selection follows. Potency and affinity values are given separately. Values without a mark were called inactive. The rule behind the calls is not given here.
experiment: growth inhibition of wild-type E. coli BW25113 pool, dose response, OD615 (AID 635); details: pooled mutant strains; at 100 µM (top of the series);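 note: growth measured after 20 h with compound at 37 °C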
Outline: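 Material: Keio BW25113 knockout pool, 1,275 strains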

Row | SMILES | growth inhibition
1 | O=C(O)c1cc(Cl)c2ccccc2c1O | 9.52%
2 | CC(C)OCCCNc1ncnc2c1[nH]c1ccccc12 | 0.81%
3 | Cn1c(C(=O)N2CCc3ccccc3C2)cc2oc3ccccc3c21 | -4.13%
4 | COc1ccccc1N1CCN(C(c2ccccc2Cl)c2nnnn2C(C)(C)C)CC1 (stereo unspecified) | -0.1%
5 | CCOC(=O)c1ccc(-n2[nH]c(-c3ccccc3)cc2=O)cc1 | -2.7%
6 | COc1ccc(-c2csc(NCc3ccco3)n2)cc1C | -4.35%
7 | COc1ccc(-c2[nH]c(-c3cccc(OC)c3)nc2SCC(=O)NCc2ccco2)cc1 | -2.87%
8 | c1ccc2oc(SCc3nc4ccccc4s3)nc2c1 | -0.66%
9 | Cc1cccc(Nc2nc(-c3ccccn3)cs2)n1 | -0.44%
10 | Cc1cc(N2CCCCC2)n2ncc(-c3ccccc3)c2n1 | 1.76%
11 | COc1ccccc1-c1noc(CCC(=O)Nc2cccc(C(F)(F)F)c2)n1 | 9.08%
12 | COc1ccc(C(C)(C)C)cc1NC(=O)Nc1ccc2c(c1)OCO2 | 2.22%
13 | CCOc1cc(C)c(C(C)C)cc1S(=O)(=O)N1CC(C)OC(C)C1 (stereo unspecified) | 3.51%
14 | CN(C)c1nc(SCCOC(=O)Nc2ccccc2)nc(N(C)C)n1 | 3.85%
15 | CCc1ccccc1N(C)C(=O)CCc1nc(-c2ccc(C)cc2)no1 | -3.1%
16 | COCc1nnc(NC(=O)c2ccc(S(=O)(=O)N(C)C3CCCCC3)cc2)o1 | 0.24%
17 | CCOc1ccc2nc(NC(=O)C(CC)Sc3nc(C)cc(=O)[nH]3)sc2c1 (stereo unspecified) | 0.31%
18 | Cc1ccc(-n2c(C)cc(C(=O)COC(=O)c3c(C)noc3C)c2C)cc1 | -5.46%
19 | Cc1cccc(Cc2c(C)nc3c(C(=O)NCc4ccco4)cnn3c2C)c1 | -6.42%
20 | CN1CCN(CC(=O)N2CCn3c4c(c5cc(C6CCCCC6)ccc53)CCCC42)CC1 (stereo unspecified) | 1.85%
21 | Cc1cccc(NC(=O)CSc2nnc(-c3cc(C)n(-c4ccccc4)c3C)o2)c1C | 0.15%
22 | CCOc1ccc(OCCSc2nnnn2C2CCCCC2)cc1 | 2.59%
23 | Cc1ccc(C(C(=O)NC2CCCC2)N(Cc2cccs2)C(=O)CNC(=O)c2cccs2)o1 (stereo unspecified) | 5.18%
24 | COc1cc(-c2nc(Cc3ccccc3Cl)no2)cc(OC)c1OC | -4.44%
25 | CCOC(=O)c1cn(CC)c2cc(N3CCOCC3)c(F)cc2c1=O | 3.52%
26 | OCCn1c(-c2ccc3c(c2)OCO3)csc1=Nc1ccccc1 | -0.74%

Source: PubChem BioAssay AID635 (SRMLSC, 2007)
